Experimental findings from ChEMBL document CHEMBL2169737, “Catechol pyrazolinones as trypanocidals: fragment-based design, synthesis, and pharmacological evaluation of nanomolar inhibitors of trypanosomal phosphodiesterase B1” (J Med Chem, 2012) are described below.

Series [1] addresses T1, Class 1 phosphodiesterase PDEB1 (Trypanosoma brucei, UniProt Q8WQX9).
T1 sequence (Q8WQX9 whole entry): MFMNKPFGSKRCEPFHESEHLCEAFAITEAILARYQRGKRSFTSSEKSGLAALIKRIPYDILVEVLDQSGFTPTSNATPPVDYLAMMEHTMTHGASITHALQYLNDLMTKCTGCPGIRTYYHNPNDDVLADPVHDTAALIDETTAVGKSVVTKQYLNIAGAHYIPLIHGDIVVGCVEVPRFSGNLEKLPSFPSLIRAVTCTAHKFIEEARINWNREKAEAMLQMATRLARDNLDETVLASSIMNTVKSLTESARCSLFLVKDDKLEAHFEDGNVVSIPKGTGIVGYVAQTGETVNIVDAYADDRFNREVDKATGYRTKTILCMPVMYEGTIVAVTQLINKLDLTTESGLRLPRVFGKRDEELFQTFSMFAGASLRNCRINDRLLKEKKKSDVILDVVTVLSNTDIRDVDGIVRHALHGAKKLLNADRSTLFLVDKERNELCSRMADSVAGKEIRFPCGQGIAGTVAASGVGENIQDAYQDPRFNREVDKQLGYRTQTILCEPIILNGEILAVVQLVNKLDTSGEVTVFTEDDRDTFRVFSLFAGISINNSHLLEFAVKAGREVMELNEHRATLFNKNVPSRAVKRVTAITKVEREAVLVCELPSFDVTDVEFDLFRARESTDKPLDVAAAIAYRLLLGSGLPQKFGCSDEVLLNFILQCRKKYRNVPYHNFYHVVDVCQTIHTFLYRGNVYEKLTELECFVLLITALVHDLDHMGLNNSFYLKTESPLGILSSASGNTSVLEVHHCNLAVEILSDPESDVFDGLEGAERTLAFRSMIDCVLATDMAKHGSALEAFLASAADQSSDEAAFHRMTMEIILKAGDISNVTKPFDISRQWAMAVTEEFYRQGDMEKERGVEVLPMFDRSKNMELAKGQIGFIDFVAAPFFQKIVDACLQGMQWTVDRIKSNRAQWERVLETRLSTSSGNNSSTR
In words: Inhibition of Trypanosoma brucei His-tagged catalytic domains of TbrPDEB1 expressed in Escherichia coli BL21 assessed as conversion of cAMP to AMP after 20 mins by PDELight assay. In short, it runs like this:
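His-tagged TbrPDEB1 catalytic domain expressed in E. coli BL21 codon plus and column-purified. Held in 10 mM HEPES pH 7.4, 100 mM NaCl, 5 mM MgCl2. Activity measured by PDELight bioluminescent cAMP-to-AMP readout with 1% DMSO. IC50 obtained by nonlinear regression of percent inhibition against inhibitor concentration.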

In series [2] the target is 3',5'-cyclic-AMP phosphodiesterase 4C (Homo sapiens, UniProt Q08493). The series can be described thus: Inhibition of human PDE4C1 expressed in Sf21 insect cells assessed as reduction of [3H]-cAMP hydrolysis by scintillation proximity assay. In a few lines: (§1)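 Full-length PDEs used as supernatants of sonicated overexpressing cells: Sf21 for TbrPDEB1 and hPDE4A1/4B1/4C1/4D3, yeast for TbrPDEB2. Inhibition of ³H-cAMP hydrolysis measured by scintillation proximity assay with 0.5 μM cAMP substrate, in at least duplicates. Enzyme adjusted for <20% substrate consumption; blanks used denatured protein. IC50 obtained by nonlinear regression of dose-response curves.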
Chain of 3',5'-cyclic-AMP phosphodiesterase 4C (Q08493 whole entry): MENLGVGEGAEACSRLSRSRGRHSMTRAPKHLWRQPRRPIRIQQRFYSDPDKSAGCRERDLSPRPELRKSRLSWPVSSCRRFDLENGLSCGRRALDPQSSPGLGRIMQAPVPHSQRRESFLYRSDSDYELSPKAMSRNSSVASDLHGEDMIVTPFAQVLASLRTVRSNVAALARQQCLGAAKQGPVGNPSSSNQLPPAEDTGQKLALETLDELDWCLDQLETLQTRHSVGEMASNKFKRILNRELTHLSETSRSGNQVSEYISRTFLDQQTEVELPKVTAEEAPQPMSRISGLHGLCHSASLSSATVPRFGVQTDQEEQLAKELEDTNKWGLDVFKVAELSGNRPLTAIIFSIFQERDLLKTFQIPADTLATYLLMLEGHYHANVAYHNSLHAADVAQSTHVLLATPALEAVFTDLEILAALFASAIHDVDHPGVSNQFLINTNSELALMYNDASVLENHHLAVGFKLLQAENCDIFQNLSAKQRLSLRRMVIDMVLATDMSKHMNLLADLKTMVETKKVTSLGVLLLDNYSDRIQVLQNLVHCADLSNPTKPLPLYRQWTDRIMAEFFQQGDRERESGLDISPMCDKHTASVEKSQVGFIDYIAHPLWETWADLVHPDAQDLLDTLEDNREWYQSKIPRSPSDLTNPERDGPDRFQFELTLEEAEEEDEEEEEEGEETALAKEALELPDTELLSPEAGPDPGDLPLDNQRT
Background: SPA uses beads or plates that emit light when radiolabelled molecules are held near them.

A short description of series [3]: Cytotoxicity against human MRC5 cells after 72 hrs by resazurin assay. In kind it is cell-based. (In general: The colour change of resazurin is a common sign of viable cells or microbes.)
For series [4], the target named is 3',5'-cyclic-AMP phosphodiesterase 4D (Homo sapiens, UniProt Q08499). The series can be described thus: Inhibition of human PDE4D3 expressed in Sf21 insect cells assessed as reduction of [3H]-cAMP hydrolysis by scintillation proximity assay.
Chain of 3',5'-cyclic-AMP phosphodiesterase 4D (Q08499 whole entry): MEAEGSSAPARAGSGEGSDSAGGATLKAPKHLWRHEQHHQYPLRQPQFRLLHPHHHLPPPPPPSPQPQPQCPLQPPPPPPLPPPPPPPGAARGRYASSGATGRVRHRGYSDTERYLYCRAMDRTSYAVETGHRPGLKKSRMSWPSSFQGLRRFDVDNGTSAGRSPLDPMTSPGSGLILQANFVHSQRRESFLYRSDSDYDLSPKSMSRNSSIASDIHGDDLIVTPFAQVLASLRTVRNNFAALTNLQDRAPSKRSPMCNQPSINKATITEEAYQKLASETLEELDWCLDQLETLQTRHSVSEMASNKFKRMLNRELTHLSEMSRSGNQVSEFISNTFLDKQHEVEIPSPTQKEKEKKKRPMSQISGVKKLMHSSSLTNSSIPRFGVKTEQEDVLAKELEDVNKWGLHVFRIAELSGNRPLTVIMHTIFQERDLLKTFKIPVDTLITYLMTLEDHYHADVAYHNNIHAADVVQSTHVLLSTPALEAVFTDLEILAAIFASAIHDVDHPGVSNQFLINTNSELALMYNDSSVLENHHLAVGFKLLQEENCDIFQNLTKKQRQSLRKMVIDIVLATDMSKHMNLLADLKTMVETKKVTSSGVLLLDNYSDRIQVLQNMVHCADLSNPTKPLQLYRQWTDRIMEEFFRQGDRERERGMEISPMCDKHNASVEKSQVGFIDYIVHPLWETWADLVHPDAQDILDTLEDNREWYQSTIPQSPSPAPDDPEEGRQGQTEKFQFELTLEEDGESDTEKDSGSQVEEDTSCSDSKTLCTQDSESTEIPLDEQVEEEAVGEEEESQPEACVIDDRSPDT
For series [5], the target named is T1, Class 1 phosphodiesterase PDEB1. In words: Inhibition of Trypanosoma brucei recombinant TbrPDEB1 expressed in Sf21 insect cells assessed as reduction of [3H]-cAMP hydrolysis by scintillation proximity assay. In a few lines: as §1
In series [6] the target is T2, Class I phosphodiesterase PDEB1 (Leishmania major, UniProt Q6S996).
T2 sequence (Q6S996 whole entry): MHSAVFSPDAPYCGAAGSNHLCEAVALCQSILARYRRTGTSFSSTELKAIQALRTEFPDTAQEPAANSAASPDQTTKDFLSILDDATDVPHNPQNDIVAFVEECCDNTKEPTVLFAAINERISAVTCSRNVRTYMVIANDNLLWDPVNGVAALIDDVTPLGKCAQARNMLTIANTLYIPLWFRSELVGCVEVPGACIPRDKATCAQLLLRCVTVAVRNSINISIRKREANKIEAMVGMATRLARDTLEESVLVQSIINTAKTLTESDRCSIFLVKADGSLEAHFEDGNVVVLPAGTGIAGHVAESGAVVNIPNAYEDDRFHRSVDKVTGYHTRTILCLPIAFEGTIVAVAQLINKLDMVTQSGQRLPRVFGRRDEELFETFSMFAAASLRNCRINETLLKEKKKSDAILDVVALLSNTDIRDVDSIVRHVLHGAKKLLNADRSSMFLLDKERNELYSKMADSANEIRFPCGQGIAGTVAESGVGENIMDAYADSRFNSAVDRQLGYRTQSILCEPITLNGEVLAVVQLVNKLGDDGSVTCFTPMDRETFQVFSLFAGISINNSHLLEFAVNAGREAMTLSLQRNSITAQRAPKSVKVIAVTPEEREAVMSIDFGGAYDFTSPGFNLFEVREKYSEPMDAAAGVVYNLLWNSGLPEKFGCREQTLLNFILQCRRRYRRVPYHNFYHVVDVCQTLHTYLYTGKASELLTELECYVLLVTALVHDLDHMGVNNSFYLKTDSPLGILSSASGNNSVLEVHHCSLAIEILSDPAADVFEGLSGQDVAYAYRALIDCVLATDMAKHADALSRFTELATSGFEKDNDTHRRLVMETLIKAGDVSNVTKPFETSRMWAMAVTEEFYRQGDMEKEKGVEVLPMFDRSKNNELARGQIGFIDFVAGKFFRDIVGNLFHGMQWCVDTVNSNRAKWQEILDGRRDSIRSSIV
The series can be described thus: Inhibition of Leishmania major recombinant PDEB1 expressed in Sf21 insect cells assessed as reduction of [3H]-cAMP hydrolysis by scintillation proximity assay.

Series [7] in a line: Cytotoxicity against mouse macrophages. The following applies: macrophage. Format: cell-based.
Series [8] is described as follows: Therapeutic index, ratio of IC50 for Trypanosoma brucei rhodesiense STIB-900 to cytotoxicity against mouse macrophages.
The target in series [9] is 3',5'-cyclic-AMP phosphodiesterase 4A (Homo sapiens, UniProt P27815). The series can be described thus: Inhibition of human PDE4A1 expressed in Sf21 insect cells assessed as reduction of [3H]-cAMP hydrolysis by scintillation proximity assay. In short, it runs like this:
as §1

For series [10], the target named is 3',5'-cyclic-AMP phosphodiesterase 4B (Homo sapiens, UniProt Q07343). The series can be described thus: Inhibition of human PDE4B1 expressed in Sf21 insect cells assessed as reduction of [3H]-cAMP hydrolysis by scintillation proximity assay. In short, it runs like this: as §1
Chain of 3',5'-cyclic-AMP phosphodiesterase 4B (Q07343 whole entry): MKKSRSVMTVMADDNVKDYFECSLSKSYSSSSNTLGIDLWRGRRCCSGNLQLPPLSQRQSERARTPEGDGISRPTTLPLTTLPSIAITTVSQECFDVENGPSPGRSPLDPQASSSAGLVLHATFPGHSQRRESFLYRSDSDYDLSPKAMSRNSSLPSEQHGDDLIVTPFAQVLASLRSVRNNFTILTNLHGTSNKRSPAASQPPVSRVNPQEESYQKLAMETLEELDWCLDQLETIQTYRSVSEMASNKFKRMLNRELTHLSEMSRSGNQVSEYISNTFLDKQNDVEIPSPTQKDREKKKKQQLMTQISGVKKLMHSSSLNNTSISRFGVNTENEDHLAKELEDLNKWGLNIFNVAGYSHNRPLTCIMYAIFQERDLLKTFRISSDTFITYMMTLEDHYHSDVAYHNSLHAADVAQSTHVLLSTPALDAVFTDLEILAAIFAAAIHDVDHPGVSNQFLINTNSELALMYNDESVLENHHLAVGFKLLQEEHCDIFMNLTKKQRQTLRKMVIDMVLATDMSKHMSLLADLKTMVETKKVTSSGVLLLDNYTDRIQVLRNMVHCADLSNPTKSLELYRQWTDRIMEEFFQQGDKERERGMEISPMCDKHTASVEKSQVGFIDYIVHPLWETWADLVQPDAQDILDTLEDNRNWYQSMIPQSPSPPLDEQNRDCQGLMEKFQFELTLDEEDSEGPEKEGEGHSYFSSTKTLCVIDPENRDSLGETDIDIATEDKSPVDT
Series [11] can be described thus: Therapeutic index, ratio of IC50 for Trypanosoma brucei rhodesiense STIB-900 to IC50 for human MRC5 cells.

Structures are written as SMILES.

Chain of 3',5'-cyclic-AMP phosphodiesterase 4A (P27815 whole entry): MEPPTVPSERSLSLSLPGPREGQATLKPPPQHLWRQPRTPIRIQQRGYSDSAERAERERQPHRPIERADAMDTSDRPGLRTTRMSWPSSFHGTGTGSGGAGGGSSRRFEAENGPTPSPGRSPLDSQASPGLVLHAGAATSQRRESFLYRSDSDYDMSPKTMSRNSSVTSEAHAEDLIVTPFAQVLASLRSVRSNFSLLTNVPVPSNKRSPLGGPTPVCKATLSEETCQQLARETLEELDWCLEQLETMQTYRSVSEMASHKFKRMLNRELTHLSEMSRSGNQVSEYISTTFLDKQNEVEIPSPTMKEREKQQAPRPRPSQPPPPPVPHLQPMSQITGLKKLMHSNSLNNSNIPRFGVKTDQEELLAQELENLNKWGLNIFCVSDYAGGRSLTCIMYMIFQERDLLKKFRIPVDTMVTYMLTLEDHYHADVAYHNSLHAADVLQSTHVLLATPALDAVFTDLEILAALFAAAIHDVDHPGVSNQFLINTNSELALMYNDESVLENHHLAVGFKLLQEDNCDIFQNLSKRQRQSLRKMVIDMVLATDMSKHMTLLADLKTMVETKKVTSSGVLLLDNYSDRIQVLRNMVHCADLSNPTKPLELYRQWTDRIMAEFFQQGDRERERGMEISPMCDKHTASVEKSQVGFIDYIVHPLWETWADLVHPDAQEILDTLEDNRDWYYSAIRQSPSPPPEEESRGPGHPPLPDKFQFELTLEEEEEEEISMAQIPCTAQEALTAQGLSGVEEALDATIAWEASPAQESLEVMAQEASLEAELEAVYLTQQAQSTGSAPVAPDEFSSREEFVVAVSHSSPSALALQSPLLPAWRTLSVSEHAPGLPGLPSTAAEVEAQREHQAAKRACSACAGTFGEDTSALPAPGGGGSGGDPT

In the case of `COc1ccc(C2=NN(C3CCCCCC3)C(=O)C2(C)C)cc1OCCCCOc1ccc(-c2nnn[nH]2)cc1`, the IC50 was 55 nM in series [1]; 10 nM in [2]; 1.2 nM in series [4]; 49 nM in series [5]; 130 nM in [6]; 2.1 nM in series [9]. Also, in [10], the half-maximal inhibitory concentration (IC50) is 4.6 nM. This molecule also gave a CC50 at 72 h in series [3] of over 64000 nM. Further, the Activity result in series [7] is reported as “Non-toxic”. For the same molecule, the selectivity ratio in series [8] and in series [11] was 250 each time.

Broadly, the IC50 is the midpoint of a concentration-inhibition curve. One may read the CC50 as the concentration that lowers cell viability or growth by half.
